Experimental data taken from ChEMBL document CHEMBL1153570, “Synthesis and antitubercular screening of imidazole derivatives” (2009).
Values after ≈ are worked out from the molar mass of the structure shown.

How the values were obtained:
Assay type in all cases: functional
[1] = tested on: Mycobacterium tuberculosis; experiment: Antimycobacterial activity against Mycobacterium tuberculosis H37Ra after 5 days by microplate alamar blue assay; conditions: 120 h
Summary of the method: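 Log-phase M. tuberculosis H37Ra diluted to final OD550 0.05 in Sauton's medium. Compounds in DMSO, twofold dilutions from […]. Incubated at 37 °C/5% CO2 for 5 days, alamar blue added on day 5, incubated overnight. Fluorescence read-out.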

[2] = tested on: Mycobacterium tuberculosis; experiment: Antimycobacterial activity against Mycobacterium tuberculosis H37Rv by agar microdilution assay
Summary of the method: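 H37Rv from L–J medium suspended in 0.85% saline with 0.05% Tween-80. Twofold compound dilutions in OADC-supplemented 7H10 agar slants, preincubated 24 h at 37 °C, then streaked with 5 × 10⁴ bacilli per tube. Incubated at 37 °C and growth read after 30 days against drug-free controls. MIC taken as the concentration giving complete inhibition of colonies.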

[3] = tested on: Mycobacterium tuberculosis; experiment: Antitubercular activity against Mycobacterium tuberculosis H37Rv after 5 to 8 days by BACTEC radiometric assay
Summary of the method: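 H37Rv from L–J slants homogenized with glass beads and adjusted to McFarland 1. Primary inoculum grown in BACTEC 12B vial to GI 500–700, then 0.1 ml added to 4 ml 12B broth containing compound. A 1:100-inoculum control vial was included. Incubated at 37 °C with daily GI readings; read one more day after the 1:100 control reached GI 30.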

Structure (SMILES)	MIC [1] [µg/mL]	MIC [2] [µg/mL]	MIC [3] [µg/mL]
c1ccc(Cn2cnc3ccccc32)cc1	> 12.5	> 12.5	
Clc1ccc(Cn2ccnc2)cc1Cl	> 12.5		
CCCCCCNC(=O)Cn1ccnc1	25 (≈ 119 µM)	> 12.5	
CCOC(=O)CCn1ccnc1		> 12.5	
c1cn(CCCCCn2ccnc2)cn1	> 12.5	> 12.5	
CCOC(=O)Cn1ccnc1	> 12.5	> 6.25	
C=CCc1cnc(CCC)n1CCCn1ccnc1CCC	> 12.5	25 (≈ 83.2 µM)	
c1cn(CCCn2ccnc2)cn1	> 12.5	> 12.5	
CCCc1nccn1C(CC(=O)OCC)C1O[C@H]2OC(C)(C)O[C@H]2[C@@H]1OC (stereo not given in full)	25 (≈ 65.4 µM)	25 (≈ 65.4 µM)	
CCCCCCCNC(=O)Cn1ccnc1	> 12.5	> 12.5	
CCCCNC(=O)Cn1ccnc1	> 12.5	> 12.5	
OCCn1ccnc1	> 12.5	> 12.5	
CCOC(=O)CC(C1O[C@H]2OC(C)(C)O[C@H]2[C@@H]1OC)n1ccnc1 (stereo not given in full)	25 (≈ 73.4 µM)	25 (≈ 73.4 µM)	
c1ccc(CNCCn2ccnc2)cc1	12.5 (≈ 62.1 µM)	12.5 (≈ 62.1 µM)	
CCOC(=O)CC(C1O[C@H]2OC(C)(C)O[C@H]2[C@@H]1OCc1ccccc1)n1ccnc1 (stereo not given in full)	50 (≈ 120 µM)	50 (≈ 120 µM)	
CCCc1nccn1CCCn1ccnc1CCC	> 12.5		6.25 (≈ 24 µM)
O=C(Cn1ccnc1)NCc1ccccc1	> 12.5	> 12.5	
CCCc1nccn1C(CC(=O)OCC)C1O[C@H]2OC(C)(C)O[C@H]2[C@@H]1OCc1ccccc1 (stereo not given in full)	50 (≈ 109 µM)	50 (≈ 109 µM)	
Clc1ccc(Cn2cnc3ccccc32)cc1Cl	> 12.5	> 12.5	
CC[C@@H](CO)NCCN[C@@H](CC)CO [ETHAMBUTOL]	1.5 (≈ 7.34 µM)	1.5 (≈ 7.34 µM)	
NNC(=O)c1ccncc1 [ISONIAZID]	0.65 (≈ 4.74 µM)	0.65 (≈ 4.74 µM)	
